Source: paper PMC11041979 (International Journal of Nanomedicine, 2024)
Values after ≈ are worked out from the molar mass of the structure shown.

Experiments:
[1] = Water solubility assay; type: physicochemical
Method in brief: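 Saturated aqueous test-compound solutions were sonicated, centrifuged and diluted 10–500-fold. Carbon dots (3 mg/mL stock) were diluted to 10 levels, 1500–3.12 μg/mL. Samples were centrifuged at 10000 rpm for 10 min and filtered through 0.22 µm. HPLC used a C18 column at 30°C with 0.4% acetic acid water–acetonitrile 85:15 at 1.0 mL/min and detection at 318 nm. Calibration followed Chinese Pharmacopoeia methods.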

[2] = Pharmacokinetics of MA in rats after oral gavage; type: in vivo, Sprague-Dawley rats
Method in brief: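 Male Sprague-Dawley rats (200 ± 20 g), acclimatised 1 week, fasted 12 h with free water. Test compound given by gavage at 20 mg/kg (2 mg/mL) as an aqueous suspension or as a saturated suspension in carbon-dot solution (stirred 20 min). Orbital blood drawn 5–1440 min into heparin. Plasma protein-precipitated with acetonitrile:acetic acid 9:1, isomangiferin internal standard, UHPLC-MS/MS. Mean ± SD.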

[3] = literature value; cited from earlier work
[4] = Sprague-Dawley, rat, plasma, po, 20 mg/kg

O=c1c2cc(O)c(O)cc2oc2cc(O)c([C@@H]3O[C@H](CO)[C@@H](O)[C@H](O)[C@H]3O)c(O)c12 [MA, Mangiferin]
solubility of MA in water with MC-CDs ([1]; aqueous MC-CDs solution, MC-CDs concentration exceeding 100 μg/mL): increases significantly
solubility ([1]; water, thermodynamic from solid): 115 µg/mL (≈ 273 µM)
maximum concentration ([2]; MA, oral, preliminary rat pharmacokinetics): 200 ng
AUC(0-t) [2, 4]: 1.52 ± 2.64 ng·h/mL
Cmax [2, 4]: 0.201 ± 0.0314 ng/mL
Tmax [2, 4]: 4 ± 1.42 h
half-life [2, 4]: 3.27 ± 2.18 h
Tmax after oral administration [3]: about 267.49 ± 108.29 min
